Data on nine compounds can be found in ChEMBL document CHEMBL4715819, “Bicyclic Helical Peptides as Dual Inhibitors Selective for Bcl2A1 and Mcl-1 Proteins” (J Med Chem, 2018).

Active and inactive are the calls of the source. The rule behind the calls is not given here. Positions of bridges follow the written chain, without caps; N, C: chain ends. Non-standard residues stand in square brackets, D forms with d. Residues, ends and D or L forms follow the SMILES beside them. ξ: configuration not given here. *: point of attachment. S5 = C=CCCC[C@](C)(N)C(=O)O; Acryloyl = C=CC(=O)*; Propionyl = CCC(=O)*; ξDap = NCC(N)C(=O)O

The target in experiment [1] is T1, Bcl-2-related protein A1 (Homo sapiens) (UniProt Q16548).
T1 sequence (whole entry): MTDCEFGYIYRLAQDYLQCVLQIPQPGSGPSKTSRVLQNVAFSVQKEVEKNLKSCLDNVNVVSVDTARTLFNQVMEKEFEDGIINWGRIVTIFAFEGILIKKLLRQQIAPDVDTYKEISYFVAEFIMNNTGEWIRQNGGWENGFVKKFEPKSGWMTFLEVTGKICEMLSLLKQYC
Put plainly: Covalent binding affinity to human Bcl2A1 incubated for 2 hrs by SDS-PAGE electrophoresis.

For experiment [2], the target named is T1, Bcl-2-related protein A1 (Homo sapiens). The experiment is described as follows: Covalent binding affinity to Bcl2A1 in human U937 cells at 0.1 to 50 uM incubated for 24 hrs by Western blot analysis. Conditions: U-937, dose 0.1-50 µM. (In general: In western blotting, separated proteins are transferred to a membrane and probed.)
The target is the same in experiment [3]. The experiment is described as follows: Covalent binding affinity to human Bcl2A1 assessed as Kinact/Ki ratio by FBid based FP assay.
Experiment [4] addresses T2, Bcl-2-related protein A1 (Homo sapiens, UniProt Q16548).
T2 sequence (Q16548 whole entry): T1 sequence (whole entry)
The experiment is described as follows: Covalent binding affinity to human Bcl2A1 by FBid based FP assay.

Experiment [5] addresses T3, Bcl-2-like protein 2 (Homo sapiens) (UniProt Q92843).
T3 sequence (whole entry): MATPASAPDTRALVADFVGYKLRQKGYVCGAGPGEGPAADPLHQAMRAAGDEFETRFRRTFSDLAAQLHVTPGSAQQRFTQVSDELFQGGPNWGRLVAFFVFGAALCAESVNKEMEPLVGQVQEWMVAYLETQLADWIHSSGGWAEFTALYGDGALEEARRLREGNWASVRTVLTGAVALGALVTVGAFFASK
Put plainly: Binding affinity to human Bcl-w incubated for 2 hrs by FBid based competitive FP assay.

Experiment [6] addresses T1, Bcl-2-related protein A1 (Homo sapiens). Put plainly: Covalent binding affinity to human Bcl2A1 incubated for 2 hrs by in presence of trypsin by MS/MS analysis. In a few lines:
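A1 at 1 μM incubated with peptide at 10 μM, 2 h, in pH 7.2 buffer. Intact conjugate mass checked by MS. The conjugate gel band was trypsin-digested and the Cys55-bearing A1 fragment with bound peptide identified by mass spectrometry.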

Experiment [7] deals with Apoptosis regulator Bcl-2 (Homo sapiens) (UniProt P10415). The experiment is described as follows: Binding affinity to human Bcl2 incubated for 2 hrs by FBid based competitive FP assay.
In experiment [8] the target is T2, Bcl-2-related protein A1. The experiment is described as follows: Binding affinity to human Bcl2A1 incubated for 2 hrs by FBid based competitive FP assay.
Experiment [9] has as its target T4, Induced myeloid leukemia cell differentiation protein Mcl-1 (Homo sapiens, UniProt Q07820). The experiment is described as follows: Binding affinity to human Mcl1 incubated for 2 hrs by FBid based competitive FP assay.
The target in experiment [10] is T1, Bcl-2-related protein A1 (Homo sapiens). Put plainly: Covalent binding affinity to human Bcl2A1 assessed as inactivation constant by FBid based FP assay.
The target of experiment [11] is Bcl-2-like protein 1 (Homo sapiens) (UniProt Q07817). Put plainly: Binding affinity to human Bcl-xL incubated for 2 hrs by FBid based competitive FP assay.
The target in experiment [12] is T4, Induced myeloid leukemia cell differentiation protein Mcl-1. The experiment is described as follows: Binding affinity to human Mcl1 by FBid based FP assay.
Experiment [13] relates to SK-MEL-28. The experiment is described as follows: Cytotoxicity in human SK-MEL-28 cells assessed as reduction in cell viability incubated for 48 hrs by MTT assay. The format is functional, cell-based. Conditions: SK-MEL-28, 48 h. The method in brief: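 SK-MEL-28 cells grown in DMEM with 10% FBS and penicillin/streptomycin. Peptide applied over a concentration series for 48 h. Viability read by MTT, and IC50 taken from the dose–response.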

T4 sequence (Q07820 whole entry): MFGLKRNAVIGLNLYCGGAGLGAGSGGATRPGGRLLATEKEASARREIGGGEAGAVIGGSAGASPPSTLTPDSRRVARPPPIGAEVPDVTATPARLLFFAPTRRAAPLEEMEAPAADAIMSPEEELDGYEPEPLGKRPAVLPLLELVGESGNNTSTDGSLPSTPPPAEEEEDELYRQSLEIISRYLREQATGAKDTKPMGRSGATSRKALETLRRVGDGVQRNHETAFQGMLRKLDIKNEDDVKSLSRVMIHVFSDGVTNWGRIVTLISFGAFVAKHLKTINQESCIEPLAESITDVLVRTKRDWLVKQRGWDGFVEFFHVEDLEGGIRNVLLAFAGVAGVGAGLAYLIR
Chain of Bcl-2-like protein 1 (Homo sapiens) (Q07817 whole entry): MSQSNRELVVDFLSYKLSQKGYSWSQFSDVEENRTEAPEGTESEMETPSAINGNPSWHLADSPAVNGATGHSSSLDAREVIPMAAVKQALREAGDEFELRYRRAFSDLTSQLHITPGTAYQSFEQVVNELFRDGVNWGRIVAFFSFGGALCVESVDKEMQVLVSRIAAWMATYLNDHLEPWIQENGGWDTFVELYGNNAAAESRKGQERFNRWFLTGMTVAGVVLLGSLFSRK
Chain of Apoptosis regulator Bcl-2 (Homo sapiens) (P10415 whole entry): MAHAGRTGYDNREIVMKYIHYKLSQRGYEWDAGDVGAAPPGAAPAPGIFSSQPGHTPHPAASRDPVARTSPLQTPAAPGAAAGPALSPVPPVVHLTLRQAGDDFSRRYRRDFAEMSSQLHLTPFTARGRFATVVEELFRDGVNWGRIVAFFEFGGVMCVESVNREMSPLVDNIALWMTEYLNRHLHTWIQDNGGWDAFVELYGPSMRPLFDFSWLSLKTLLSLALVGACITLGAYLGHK

As to `C=CC(=O)NCC1NC(=O)[C@@](C)(NC(C)=O)CCC/C=C/CCC[C@@](C)(C(=O)N[C@@H](CCC(=O)O)C(=O)N[C@@H](CC(C)C)C(=O)N[C@@H](CCCNC(=N)N)C(=O)N[C@H]2CCCCNC(=O)C[C@@H](C(=O)N[C@@H](Cc3ccccc3)C(N)=O)NC(=O)[C@H](CC(=O)O)NC(=O)CNC(=O)[C@H]([C@@H](C)CC)NC2=O)NC(=O)[C@H](C)NC(=O)[C@H]([C@@H](C)CC)NC1=O` (stereo partly drawn) (Ac-[S5][ξDap](Acryloyl)IA[S5]ELRKIGDDF-NH2; staple (E) 1-5; lactam 9-13), the result in experiment [1], in experiment [2] and in [6] was Active. Moreover, the Ratio in [3] came out at 399 mM⁻¹ s⁻¹. Besides, in [4], the Ki is 10 nM. For the same compound, the result in experiment [5], in [7] and in experiment [11] was inactive. Further, the IC50 (commonly the concentration needed to halve the response being measured) in experiment [8] was 6.6 nM; in experiment [9] it was 29.2 nM. Moreover, the Kinact in experiment [10] came to 0.00367 s⁻¹.

Take `C=CC(=O)NCC1NC(=O)[C@@](C)(NC(C)=O)CCC/C=C/CCC[C@@](C)(C(=O)N[C@@H](CC(C)C)C(=O)N[C@@H](CC(C)C)C(=O)N[C@@H](CCCNC(=N)N)C(=O)N[C@H]2CCCCNC(=O)C[C@@H](C(=O)N[C@@H](Cc3ccccc3)C(N)=O)NC(=O)[C@H](CC(=O)O)NC(=O)CNC(=O)[C@H]([C@@H](C)CC)NC2=O)NC(=O)[C@H](C)NC(=O)[C@H]([C@@H](C)CC)NC1=O` (stereo partly drawn) (Ac-[S5][ξDap](Acryloyl)IA[S5]LLRKIGDDF-NH2; staple (E) 1-5; lactam 9-13): the outcome in [10] was Active.

For `CCC(=O)NCC1NC(=O)[C@@](C)(NC(C)=O)CCC/C=C/CCC[C@@](C)(C(=O)N[C@@H](CCC(=O)O)C(=O)N[C@@H](CC(C)C)C(=O)N[C@@H](CCCNC(=N)N)C(=O)N[C@H]2CCCCNC(=O)C[C@@H](C(=O)N[C@@H](Cc3ccccc3)C(N)=O)NC(=O)[C@H](CC(=O)O)NC(=O)CNC(=O)[C@H]([C@@H](C)CC)NC2=O)NC(=O)[C@H](C)NC(=O)[C@H]([C@@H](C)CC)NC1=O` (stereo partly drawn) (Ac-[S5][ξDap](Propionyl)IA[S5]ELRKIGDDF-NH2; staple (E) 1-5; lactam 9-13), the result in experiment [1] and in experiment [2] was inactive. For the same compound, in experiment [12], the outcome was Active.

For the compound `C=CC(=O)NCC(NC(=O)[C@@H](NC(C)=O)[C@@H](C)CC)C(=O)N[C@H](C(=O)N[C@@H](C)C(=O)N[C@@H](CCC(N)=O)C(=O)N[C@@H](CCC(=O)O)C(=O)N[C@@H](CC(C)C)C(=O)N[C@@H](CCCNC(=N)N)C(=O)N[C@@]1(C)CCC/C=C/CCC[C@@](C)(C(=O)N[C@@H](Cc2ccccc2)C(N)=O)NC(=O)[C@H](CC(=O)O)NC(=O)CNC(=O)[C@H]([C@@H](C)CC)NC1=O)[C@@H](C)CC` (stereo partly drawn) (Ac-I[ξDap](Acryloyl)IAQELR[S5]IGD[S5]F-NH2; staple (E) 9-13), in experiment [2], the outcome was Active. The Ratio in experiment [3] turned out to be 9 mM⁻¹ s⁻¹. The compound also gave a Ki in experiment [4] of 175 nM. In addition, the result in experiment [5], in experiment [7] and in experiment [11] was inactive. Besides, the figures for the IC50 in experiment [8] and in experiment [9] were 54.6 nM and 162 nM, respectively. Also, the Kinact in experiment [10] turned out to be 0.00159 s⁻¹.

As for `C=CC(=O)NCC1NC(=O)[C@@H](NC(C)=O)CCCCNC(=O)C[C@@H](C(=O)N[C@@H](CCC(=O)O)C(=O)N[C@@H](CC(C)C)C(=O)N[C@@H](CCCNC(=N)N)C(=O)N[C@H]2CCCCNC(=O)C[C@@H](C(=O)N[C@@H](Cc3ccccc3)C(N)=O)NC(=O)[C@H](CC(=O)O)NC(=O)CNC(=O)[C@H]([C@@H](C)CC)NC2=O)NC(=O)[C@H](C)NC(=O)[C@H]([C@@H](C)CC)NC1=O` (stereo partly drawn) (Ac-K[ξDap](Acryloyl)IADELRKIGDDF-NH2; lactam 1-5, 9-13), in experiment [2], the result was Active. The Ratio in experiment [3] stood at 118 mM⁻¹ s⁻¹. This compound showed a Ki in [4] of 30.5 nM. Also, the outcome in experiment [5], in [7] and in experiment [11] was inactive. Besides, the IC50 amounted to 6.5 nM in experiment [8] and 48 nM in [9]. For the same compound, in experiment [10], the Kinact turned out to be 0.00349 s⁻¹.

`C=CC(=O)NCC(NC(=O)[C@@H](NC(C)=O)[C@@H](C)CC)C(=O)N[C@H](C(=O)N[C@@H](C)C(=O)N[C@@H](CCC(N)=O)C(=O)N[C@@H](CCC(=O)O)C(=O)N[C@@H](CC(C)C)C(=O)N[C@@H](CCCNC(=N)N)C(=O)N[C@@]1(C)CCC/C=C/CCC[C@@](C)(C(=O)N[C@@H](Cc2ccccc2)C(=O)N[C@@H](CC(N)=O)C(=O)N[C@@H](C)C(=O)N[C@@H](Cc2ccc(O)cc2)C(=O)N[C@@H](Cc2ccc(O)cc2)C(=O)N[C@@H](C)C(=O)N[C@@H](CCCNC(=N)N)C(=O)N[C@@H](CCCNC(=N)N)C(N)=O)NC(=O)[C@H](CC(=O)O)NC(=O)CNC(=O)[C@H]([C@@H](C)CC)NC1=O)[C@@H](C)CC` (stereo partly drawn): the result in experiment [2] was Active. The Ratio in experiment [3] turned out to be 30 mM⁻¹ s⁻¹. In addition, in experiment [4], the Ki was 81.6 nM. The IC50 in experiment [8] was found to be 13.5 nM; in experiment [9] it was 34.5 nM. The Kinact in experiment [10] was 0.00239 s⁻¹.

Take `C=CC(=O)NCC1NC(=O)[C@@H](NC(C)=O)CCCCNC(=O)C[C@@H](C(=O)N[C@@H](CCC(=O)O)C(=O)N[C@@H](CC(C)C)C(=O)N[C@@H](CCCNC(=N)N)C(=O)N[C@@]2(C)CCC/C=C/CCC[C@@](C)(C(=O)N[C@@H](Cc3ccccc3)C(N)=O)NC(=O)[C@H](CC(=O)O)NC(=O)CNC(=O)[C@H]([C@@H](C)CC)NC2=O)NC(=O)[C@H](C)NC(=O)[C@H]([C@@H](C)CC)NC1=O` (stereo partly drawn) (Ac-K[ξDap](Acryloyl)IADELR[S5]IGD[S5]F-NH2; lactam 1-5; staple (E) 9-13): the outcome in experiment [2] was Active. Also, in experiment [3], the Ratio is 54 mM⁻¹ s⁻¹. Also, in [4], the Ki turned out to be 46.7 nM. Moreover, the result in experiment [5], in [7] and in experiment [11] was inactive. Also, the IC50 in [8] amounted to 20.4 nM; in experiment [9], 108 nM. The Kinact in experiment [10] was determined as 0.00231 s⁻¹.

Turning to `CC[C@H](C)[C@H](NC(C)=O)C(=O)N[C@@H](Cc1c[nH]c2ccccc12)C(=O)N[C@H](C(=O)N[C@@H](C)C(=O)N[C@@H](CCC(N)=O)C(=O)N[C@@H](CCC(=O)O)C(=O)N[C@@H](CC(C)C)C(=O)N[C@@H](CCCNC(=N)N)C(=O)N[C@@]1(C)CCC/C=C/CCC[C@@](C)(C(=O)N[C@@H](Cc2ccccc2)C(=O)N[C@@H](CC(N)=O)C(=O)N[C@@H](C)C(=O)N[C@@H](Cc2ccc(O)cc2)C(=O)N[C@@H](Cc2ccc(O)cc2)C(=O)N[C@@H](C)C(=O)N[C@@H](CCCNC(=N)N)C(=O)N[C@@H](CCCNC(=N)N)C(N)=O)NC(=O)[C@H](CC(=O)O)NC(=O)CNC(=O)[C@H]([C@@H](C)CC)NC1=O)[C@@H](C)CC`, the IC50 in [13] is 15700 nM.

Consider `C=CC(=O)NCC1NC(=O)[C@@](C)(NC(C)=O)CCC/C=C/CCC[C@@](C)(C(=O)N[C@@H](CCC(=O)O)C(=O)N[C@@H](CC(C)C)C(=O)N[C@@H](CCCNC(=N)N)C(=O)N[C@@]2(C)CCC/C=C/CCC[C@@](C)(C(=O)N[C@@H](Cc3ccccc3)C(N)=O)NC(=O)[C@H](CC(=O)O)NC(=O)CNC(=O)[C@H]([C@@H](C)CC)NC2=O)NC(=O)[C@H](C)NC(=O)[C@H]([C@@H](C)CC)NC1=O` (stereo partly drawn) (Ac-[S5][ξDap](Acryloyl)IA[S5]ELR[S5]IGD[S5]F-NH2; staple (E) 1-5, 9-13), for which the outcome in experiment [2] was Active. The Ratio in experiment [3] worked out at 16.2 mM⁻¹ s⁻¹. The Ki in experiment [4] amounted to 133 nM. The outcome in [5], in [7] and in experiment [11] was inactive. The IC50 in experiment [8] worked out at 13.4 nM; in experiment [9] it was 51.6 nM. The Kinact in experiment [10] is 0.00224 s⁻¹.
